{"source": "paper PMC2229441", "about": "(The Journal of General Physiology, 1998)", "key": {"PtX-treated mast cells": {"tested_on": "PtX-treated mast cells", "details": "non–membrane-penetrating dyes; ref Wiesner et al., manuscript in preparation; cited from earlier work"}, "patch-clamped mast cells": {"tested_on": "patch-clamped mast cells", "type": "cell-based, rat", "outline": "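Peritoneal mast cells from male Wistar rats (300–350 g), Percoll-purified, held in DMEM/F-12 with 2 mM glutamine at 37°C, 5% CO2. Test peptide is delivered through the patch pipette (IS 2 with 100 μM FURA-2 and EGTA buffering). Degranulation is tracked as membrane capacitance rise after patch rupture; delay is taken at 10% capacitance increase. [Ca2+]i is read from 340/380 nm ratios. Mean ± SEM (cells).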"}}, "note": "Read-outs that look alike come from different tables or passages of the source.", "data": [{"compound": "carboxyfluorescein", "values": [{"measurement": "translocation into PtX-treated mast cells", "setting": "PtX-treated mast cells", "result": "not translocated"}]}, {"compound": "Nc1nc2c(ncn2[C@@H]2O[C@H](COP(=O)(O)OP(O)(O)=S)[C@@H](O)[C@H]2O)c(=O)[nH]1", "note": "[GDPβS]", "values": [{"measurement": "cells in which SP-induced exocytosis was inhibited", "setting": "patch-clamped mast cells; 1 mM GDPβS applied together with 5 μM SP through the patch pipette", "result": "four of five"}]}, {"compound": "Nc1nc2c(ncn2[C@@H]2O[C@H](COP(=O)(O)OP(=O)(O)OP(O)(O)=S)[C@@H](O)[C@H]2O)c(=O)[nH]1", "note": "[GTPγS]", "values": [{"measurement": "degranulation rate", "setting": "patch-clamped mast cells; 2.5–5 μM, n = 25, mean ± SEM", "result": "0.05 ± 0.005", "unit": "pF/s"}, {"measurement": "degranulation rate", "setting": "patch-clamped mast cells; 10–25 μM, n = 16, mean ± SEM", "result": "0.15 ± 0.03", "unit": "pF/s"}, {"measurement": "shortest time delay, extrapolated to high concentrations", "setting": "patch-clamped mast cells; extrapolation of curves of Fig. 7", "result": "about 20 s"}, {"measurement": "cells in which degranulation occurred", "setting": "patch-clamped mast cells; intracellular application at similar concentrations as SP, IS 1", "result": "41 of 45"}, {"measurement": "membrane capacitance increase in degranulating cells", "setting": "patch-clamped mast cells; intracellular application, IS 1, mean ± SEM (SP n = 31)", "result": "2.7 ± 0.1", "unit": "fold"}]}]}
